According to article PMC9314948 (Diabetes, Obesity & Metabolism, 2022):
Several values for one entry are separate records, joined by “and”; a condition that tells them apart may be missing. Identical values can stand only once.

Experiments:
[1] = Study B: pharmacokinetics of SC bremelanotide; assay type: in vivo, human; details: mean ± SD; for Cavg (D1) / Cmax (D1) / Cavg / RACC3.5 (ratio of day 4/day 1 concentrations 3.5 h postdose) / Tmax / Cmax: Study B; for Cmax (D1) / AUC(0-t) / Cmax: plasma; for Cavg: full dosing interval; for AUC(0-t): AUC0−3.5, Study B
Procedure, shortened: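 A further sample is taken on day 4 at 3.5 h postdose. Plasma levels are measured by HPLC-MS/MS and analysed non-compartmentally. RACC3.5 is the day 4/day 1 ratio at 3.5 h postdose.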

obese women [2] = assay: Study A: adverse events; assay type: in vivo, human; details: across Study A and Study B, subjects receiving bremelanotide
Procedure, shortened: (§1)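 Treatment-emergent AEs, including SAEs, are recorded throughout both inpatient placebo-controlled, double-blind SC trials in premenopausal obese women, alongside vital signs, ECG, clinical laboratory tests and physical examination. The safety population is all randomized subjects given ≥1 dose.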

obese women [3] = assay: Study A: body weight, caloric intake and waist circumference; assay type: in vivo, human; details: not significant vs placebo (1.24%)
murine model = details: ref Palatin Technologies, Inc. data on file; cited from earlier work
obese women [4] = assay: Study A: blood pressure; assay type: in vivo, human; details: over the course of the study, also seen with placebo
Procedure, shortened: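 Study A, three-times-daily SC dosing for 15 days. Blood pressure is taken at screening, on the 2 days before dosing, on the day after dosing, and 15 min predose and 1 h postdose at each dose on days 1-15, with subjects seated ≥5 min. Continuation requires systolic <155 and diastolic <95 mmHg. Post- vs predose changes are summarized descriptively by visit and treatment.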

[5] = Study A: accumulation of plasma bremelanotide concentration; assay type: in vivo, human; details: plasma 1 h after first dose of the day, SC 3 times daily
Procedure, shortened: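 Day 1 doses are 1.25 mg then 1.0 mg twice; later days are 2.5 mg then 2.0 mg twice. Plasma is sampled 1 h after the first daily dose on days 2, 8 and 15. Day 8/day 2 and day 15/day 2 ratios are computed, with accumulation defined as mean ratio 95% CI >1.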

rat model = details: ref Palatin Technologies, Inc. data on file; cited from earlier work
obese women [6] = assay: Study B: blood pressure withdrawal criteria; assay type: in vivo, human; details: 2.5 mg/2.0 mg dosing regimen
Procedure, shortened: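 Crossover regimen of 2.5 mg SC 1 h before breakfast and 2.0 mg 1 h before lunch over a 4-day period. Blood pressure is measured daily pre- and postdose after ≥5 min seated. Subjects are withdrawn unless systolic <155 mmHg and diastolic <95 mmHg at all assessments.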

obese women [7] = assay: Study B: adverse events; assay type: in vivo, human
Procedure, shortened: as §1

obese women [8] = assay: Study B: caloric intake and body weight; assay type: in vivo, human
Procedure, shortened: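 Double-blind crossover in inpatient obese women with six randomized sequences of three 4-day regimens separated by 5-day washouts: placebo/placebo, 2.5/2.0 mg, or 2.5 mg/placebo, given SC 1 h before breakfast and lunch. Meals are weighed before and after eating, and snacks are allowed 18:00-midnight. Subjects are weighed each morning before breakfast in underwear or scrubs. ITT analysis uses MMRM for intake and ANCOVA for weight change, with two-sided p.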

[9] = once-daily (2.5 mg/0 mg) SC, dose 1, n = 17-22
[10] = once-daily (2.5 mg/0 mg) SC, n = 17-22
[11] = twice-daily (2.5 mg/2.0 mg) SC, dose 1, n = 19-20
[12] = twice-daily (2.5 mg/2.0 mg) SC, n = 19-20
[13] = human, in vivo, sc, once-daily (2.5 mg/0 mg) SC, n = 17-22
[14] = human, in vivo, sc, twice-daily (2.5 mg/2.0 mg) SC, n = 19-20
[15] = once-daily (2.5 mg/0 mg) SC, 4-day period, n = 22
[16] = twice-daily (2.5 mg/2.0 mg) SC, 4-day period, n = 20

Cavg (D1) [1, 9]: 51.6 ± 10.1 ng/mL
Cmax (D1) [1, 9]: 75.1 ± 16.1 ng/mL
Cavg [1, 10]: 25.2 ± 4.7 ng/mL
RACC3.5 (ratio of day 4/day 1 concentrations 3.5 h postdose) [1, 10]: 1.0 ± 0.3
Tmax [1, 10]: 1.0 ± 0.3 h
Cavg (D1) [1, 11]: 50.2 ± 9.4 ng/mL
Cmax (D1) [1, 11]: 75.2 ± 16.3 ng/mL
Cavg [1, 12]: 41.7 ± 9.3 ng/mL
RACC3.5 (ratio of day 4/day 1 concentrations 3.5 h postdose) [1, 12]: 1.0 and 1.0 ± 0.1
AUC(0-t) [1, 13]: 181 ± 35.4 ng·h/mL
AUC(0-t) [1, 14]: 176 ± 32.6 ng·h/mL
Cmax [1, 13]: 75.1 ± 16.1 ng/mL
Cmax [1, 14]: 83.8 ± 15.6 ng/mL
Tmax ([1]; human, in vivo, sc, t max (D1), once-daily (2.5 mg/0 mg) SC, dose 1, n = 17-22): 1 ± 0.3 h
Tmax ([1]; human, in vivo, sc, t max (D1), twice-daily (2.5 mg/2.0 mg) SC, dose 1, n = 19-20): 0.9 ± 0.4 h
Tmax ([1]; human, in vivo, sc, t max, twice-daily (2.5 mg/2.0 mg) SC, n = 19-20): 3.3 ± 2 h
Mean ratio of day 8/day 2 bremelanotide concentrations [5]: 1.0
Mean ratio of day 15/day 2 bremelanotide concentrations [5]: 1.1
SMILES: CCCC[C@H](NC(C)=O)C(=O)N[C@H]1CC(=O)NCCCC[C@@H](C(=O)O)NC(=O)[C@H](Cc2c[nH]c3ccccc23)NC(=O)[C@H](CCCNC(=N)N)NC(=O)[C@@H](Cc2ccccc2)NC(=O)[C@H](Cc2c[nH]cn2)NC1=O [bremelanotide]
Subjects experiencing nausea (obese women [2]): 18% to 30
Mean decrease in waist circumference from baseline to day 16 (obese women [3]): 1.63%
Body weight (murine model): reduced
Food intake (murine model): reduced
Decrease from baseline in mean systolic blood pressure (obese women [4]): < 10%
Body weight (rat model): reduced
Food intake (rat model): reduced
Subjects withdrawn while receiving the regimen (obese women [6]): No subjects
AE leading to treatment discontinuation: Nausea (obese women [7]; [15]): 1 (4.5) n (%)
AE leading to treatment discontinuation: Vomiting (obese women [7]; [15]): 1 (4.5) n (%)
AE: Decreased appetite (obese women [7]; [15]): 2 (9.1) n (%)
AE: Ephelides (obese women [7]; [15]): 0 n (%)
AE: Feeling hot (obese women [7]; [15]): 2 (9.1) n (%)
AE: Flatulence (obese women [7]; [15]): 1 (4.5) n (%)
AE: Flushing (obese women [7]; [15]): 4 (18.2) n (%)
AE: Headache (obese women [7]; [15]): 2 (9.1) n (%)
AE: Injection site erythema (obese women [7]; [15]): 9 (40.9) n (%)
AE: Injection site pain (obese women [7]; [15]): 7 (31.8) n (%)
AE: Injection site pruritus (obese women [7]; [15]): 2 (9.1) n (%)
AE: Injection site reaction (obese women [7]; [15]): 16 (72.7) n (%)
AE: Injection site swelling (obese women [7]; [15]): 2 (9.1) n (%)
AE: Libido increased (obese women [7]; [15]): 3 (13.6) n (%)
AE: Nausea (obese women [7]; [15]): 4 (18.2) n (%)
AE: Pigmentation disorder (obese women [7]; [15]): 6 (27.3) n (%)
AE: Procedural dizziness (obese women [7]; [15]): 2 (9.1) n (%)
AE: Skin hyperpigmentation (obese women [7]; [15]): 0 n (%)
AE: Vessel puncture site haemorrhage (obese women [7]; [15]): 0 n (%)
Subjects experiencing an AE leading to treatment discontinuation (obese women [7]; [15]): 2 (9.1) n (%)
Subjects experiencing ≥1 AE (obese women [7]; [15]): 21 (95.5) n (%)
Subjects experiencing ≥1 AE: Mild (obese women [7]; [15]): 21 (95.5) n (%)
Subjects experiencing ≥1 AE: Moderate (obese women [7]; [15]): 4 (18.2) n (%)
Subjects experiencing ≥1 AE: Severe (obese women [7]; [15]): 0 n (%)
Subjects experiencing ≥1 treatment‐related AE (obese women [7]; [15]): 21 (95.5) n (%)
Treatment‐related AE: Decreased appetite (obese women [7]; [15]): 2 (9.1) n (%)
Treatment‐related AE: Ephelides (obese women [7]; [15]): 0 n (%)
Treatment‐related AE: Feeling hot (obese women [7]; [15]): 2 (9.1) n (%)
Treatment‐related AE: Flatulence (obese women [7]; [15]): 1 (4.5) n (%)
Treatment‐related AE: Flushing (obese women [7]; [15]): 4 (18.2) n (%)
Treatment‐related AE: Headache (obese women [7]; [15]): 2 (9.1) n (%)
Treatment‐related AE: Injection site erythema (obese women [7]; [15]): 9 (40.9) n (%)
Treatment‐related AE: Injection site pain (obese women [7]; [15]): 7 (31.8) n (%)
Treatment‐related AE: Injection site pruritus (obese women [7]; [15]): 2 (9.1) n (%)
Treatment‐related AE: Injection site reaction (obese women [7]; [15]): 16 (72.7) n (%)
Treatment‐related AE: Injection site swelling (obese women [7]; [15]): 2 (9.1) n (%)
Treatment‐related AE: Libido increased (obese women [7]; [15]): 3 (13.6) n (%)
Treatment‐related AE: Nausea (obese women [7]; [15]): 4 (18.2) n (%)
Treatment‐related AE: Pigmentation disorder (obese women [7]; [15]): 6 (27.3) n (%)
Treatment‐related AE: Skin hyperpigmentation (obese women [7]; [15]): 0 n (%)
Number of SAEs reported (in a single subject) (obese women [7]; once-daily bremelanotide, nausea, vomiting, hypersensitivity, dizziness, headache): Five
AE leading to treatment discontinuation: Vomiting (obese women [7]; [16]): 1 (5.0) n (%)
AE: Decreased appetite (obese women [7]; [16]): 0 n (%)
AE: Ephelides (obese women [7]; [16]): 2 (10.0) n (%)
AE: Feeling hot (obese women [7]; [16]): 0 n (%)
AE: Flatulence (obese women [7]; [16]): 3 (15.0) n (%)
AE: Flushing (obese women [7]; [16]): 3 (15.0) n (%)
AE: Headache (obese women [7]; [16]): 4 (20.0) n (%)
AE: Injection site erythema (obese women [7]; [16]): 5 (25.0) n (%)
AE: Injection site pain (obese women [7]; [16]): 8 (40.0) n (%)
AE: Injection site pruritus (obese women [7]; [16]): 3 (15.0) n (%)
AE: Injection site reaction (obese women [7]; [16]): 20 (100) n (%)
AE: Injection site swelling (obese women [7]; [16]): 2 (10.0) n (%)
AE: Libido increased (obese women [7]; [16]): 2 (10.0) n (%)
AE: Nausea (obese women [7]; [16]): 4 (20.0) n (%)
AE: Pigmentation disorder (obese women [7]; [16]): 2 (10.0) n (%)
AE: Procedural dizziness (obese women [7]; [16]): 0 n (%)
AE: Skin hyperpigmentation (obese women [7]; [16]): 3 (15.0) n (%)
AE: Vessel puncture site haemorrhage (obese women [7]; [16]): 2 (10.0) n (%)
Subjects experiencing an AE leading to treatment discontinuation (obese women [7]; [16]): 1 (5.0) n (%)
Subjects experiencing ≥1 AE (obese women [7]; [16]): 20 (100) n (%)
Subjects experiencing ≥1 AE: Mild (obese women [7]; [16]): 20 (100) n (%)
Subjects experiencing ≥1 AE: Moderate (obese women [7]; [16]): 1 (5.0) n (%)
Subjects experiencing ≥1 AE: Severe (obese women [7]; [16]): 0 n (%)
Subjects experiencing ≥1 SAE (obese women [7]; [16]): 0
Subjects experiencing ≥1 treatment‐related AE (obese women [7]; [16]): 20 (100) n (%)
Treatment‐related AE: Decreased appetite (obese women [7]; [16]): 0 n (%)
Treatment‐related AE: Ephelides (obese women [7]; [16]): 2 (10.0) n (%)
Treatment‐related AE: Feeling hot (obese women [7]; [16]): 0 n (%)
Treatment‐related AE: Flatulence (obese women [7]; [16]): 2 (10.0) n (%)
Treatment‐related AE: Flushing (obese women [7]; [16]): 3 (15.0) n (%)
Treatment‐related AE: Headache (obese women [7]; [16]): 3 (15.0) n (%)
Treatment‐related AE: Injection site erythema (obese women [7]; [16]): 5 (25.0) n (%)
Treatment‐related AE: Injection site pain (obese women [7]; [16]): 8 (40.0) n (%)
Treatment‐related AE: Injection site pruritus (obese women [7]; [16]): 3 (15.0) n (%)
Treatment‐related AE: Injection site reaction (obese women [7]; [16]): 20 (100.0) n (%)
Treatment‐related AE: Injection site swelling (obese women [7]; [16]): 2 (10.0) n (%)
Treatment‐related AE: Libido increased (obese women [7]; [16]): 2 (10.0) n (%)
Treatment‐related AE: Nausea (obese women [7]; [16]): 3 (15.0) n (%)
Treatment‐related AE: Pigmentation disorder (obese women [7]; [16]): 2 (10.0) n (%)
Treatment‐related AE: Skin hyperpigmentation (obese women [7]; [16]): 3 (15.0) n (%)
Daily caloric intake versus placebo (obese women [8]; once or twice daily, all four treatment days, p < 0.001): significantly lower
Weight loss after 4 days versus placebo (obese women [8]; once-daily (2.5 mg/0 mg) SC, p = .0805): numerically greater than weight loss observed in placebo‐treated subjects, but the difference did not reach statistical significance
Mean weight loss from baseline after 4 days (obese women [8]; twice-daily (2.5 mg/2.0 mg) SC, ITT, placebo 0.9 kg, p < .001): 1.7 kg
